pIC50: −log10 of the molar value.
What was measured:
MDA-MB-231 = assay: Antiproliferative activity against human MDA-MB-231 cells assessed as cell viability after 72 hrs by SRB assay; type: functional, cell-based; details: MDA-MB-231, 72 h
Method in brief: (§1)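 Cells grown in DMEM with 10% FBS and exposed to compound for 72 h. Viability read by sulforhodamine B (SRB) staining.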

[1] = Antiproliferative activity against human HCT116 cells assessed as cell viability after 72 hrs by SRB assay; type: functional, cell-based; details: HCT-116, 72 h; method in brief: as §1
HeLa = assay: Antiproliferative activity against human HeLa cells assessed as cell viability after 72 hrs by SRB assay; type: functional, cell-based; method in brief: as §1
Acetylcholinesterase = Acetylcholinesterase (Homo sapiens, UniProt P22303); assay: Inhibition of human acetylcholinesterase after 30 mins by microplate reader-based Ellman's method
Sequence of Acetylcholinesterase (P22303 whole entry): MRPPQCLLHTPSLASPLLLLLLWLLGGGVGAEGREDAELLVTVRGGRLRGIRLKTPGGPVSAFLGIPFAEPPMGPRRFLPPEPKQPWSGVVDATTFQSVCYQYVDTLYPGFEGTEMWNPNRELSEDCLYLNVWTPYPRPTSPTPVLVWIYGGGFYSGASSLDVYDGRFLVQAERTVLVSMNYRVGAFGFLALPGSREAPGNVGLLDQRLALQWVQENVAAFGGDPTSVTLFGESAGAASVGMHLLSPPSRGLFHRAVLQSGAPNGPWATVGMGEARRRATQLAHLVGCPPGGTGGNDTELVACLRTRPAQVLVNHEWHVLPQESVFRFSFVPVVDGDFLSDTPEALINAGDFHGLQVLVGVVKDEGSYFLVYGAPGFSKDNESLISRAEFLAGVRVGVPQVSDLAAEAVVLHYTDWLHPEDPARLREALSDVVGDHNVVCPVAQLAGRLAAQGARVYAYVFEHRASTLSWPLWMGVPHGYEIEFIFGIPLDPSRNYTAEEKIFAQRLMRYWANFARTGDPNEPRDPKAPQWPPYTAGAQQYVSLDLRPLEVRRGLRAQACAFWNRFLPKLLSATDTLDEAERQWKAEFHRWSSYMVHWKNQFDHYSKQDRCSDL

Row | Compound | pIC50 (MDA-MB-231) | pIC50 [1] | pIC50 (HeLa) | pIC50 (Acetylcholinesterase)
1 | CC[C@H]1O[C@@H]2O[C@H](/C=C/C=C/C=C/c3oc(=O)cc(OC)c3C)[C@H](O)[C@]2(C)[C@@]1(C)O | < 4.30 | < 4.30 | < 4.30 | –
2 | CC[C@H]1O[C@@H]2O[C@H](/C=C/C=C/C=C/c3oc(=O)cc(OC/C=C(\C)C(=O)OC)c3C)[C@H](O)[C@]2(C)[C@@]1(C)O | 4.46 | 5.05 | < 4.30 | 4.83
3 | CC[C@H]1O[C@@H]2O[C@H](/C=C/C=C/C=C/c3oc(=O)c4c(c3C)O[C@H](C)C4(C)C)[C@H](O)[C@]2(C)[C@@]1(C)O | < 4.30 | 4.30 | 4.32 | –
4 | CC[C@H]1O[C@@H]2O[C@H](/C=C/C=C/C=C/c3oc(=O)cc(OCC=C(C)C)c3C)[C@H](O)[C@]2(C)[C@@]1(C)O | 4.43 | 4.36 | 4.32 | –
5 | COC(=O)/C(C)=C/COc1cc(=O)oc(/C=C/C=C/C=C/[C@H]2O[C@H]3O[C@H](C)[C@](C)(O)[C@@]3(C)[C@H]2O)c1C | 4.55 | 4.68 | 4.96 | –
6 | COc1cc([C@@H]2c3cc4c(cc3[C@@H](O[C@@H]3O[C@@H]5CO[C@@H](C)O[C@H]5[C@H](O)[C@H]3O)[C@H]3COC(=O)[C@H]23)OCO4)cc(OC)c1O [ETOPOSIDE] | 5.38 | 4.58 | 5.49 | –
